Usually Ki stands for the equilibrium dissociation constant of an inhibitor or competing ligand from its target. By half-life is commonly meant how long it takes for the measured level to halve. Low readings indicate fast loss, high ones slow loss. What is called bioavailability is the share of a dose that reaches the circulation, judged against a reference dose that is usually intravenous. A low value points to poor availability.

This note sets out measurements from ChEMBL document CHEMBL3870359, “Design and Synthesis of Novel Meta-Linked Phenylglycine Macrocyclic FVIIa Inhibitors” (ACS Med Chem Lett, 2017).

Data set [1] concerns the target T1, Coagulation factor VII/tissue factor (Homo sapiens, UniProt P08709). The data set is described as follows: Inhibition of recombinant human factor-7a/TF using S2288 as substrate measured after 60 mins at 37 degC. It counts as protein-complex assay. The essentials: (§1)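 Ki determined against recombinant human TF/FVIIa enzyme, each value averaged from two experiments. The assay was first run at 25 °C and later moved to 37 °C to better approximate physiological conditions.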

The nature of data set [2]: Anticoagulant activity in factor 7 deficient human plasma assessed as concentration required for prolongation of prothrombin time. In kind it is functional. The essentials: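 Clotting (prothrombin time) assay in FVII-deficient human plasma. Read-out is the compound concentration that prolongs clotting time 2-fold (EC2X, μM).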
Data set [3] is described as follows: Half life in rat liver microsomes. It counts as ADME. A general note: Microsomes from liver hold many membrane-bound enzymes, among them those of drug oxidation.
Data set [4] is described as follows: Permeability of the compound at pH 7.4 by PAMPA. It counts as ADME. The following applies: read-out: permeability. (In general: PAMPA measures passive passage across an artificial lipid membrane.)
A short description of data set [5]: Half life in human liver microsomes. In kind it is ADME.
The nature of data set [6]: Permeability of the compound at pH 5.5 by PAMPA. The settings on record: read-out: permeability. In kind it is ADME.
The next data set has as its target Kallikrein-1 (Homo sapiens, UniProt P06870). The data set is described as follows: Inhibition of tissue Kallikrein-1 (unknown origin).
Data set [7] has as its target Vitamin K-dependent protein C (Homo sapiens, UniProt P04070). The data set is described as follows: Inhibition of activated protein C (unknown origin).
For data set [8], the target named is T1, Coagulation factor VII/tissue factor. The experiment in a line: Inhibition of recombinant human factor-7a/TF using S2288 as substrate measured after 60 mins at 25 degC. In kind it is protein-complex assay. In a few lines: as §1
Data set [9] in a line: Oral bioavailability in rat. It counts as ADME, organism-based. The following applies: in vivo.

Bounds are passed on as bounds.

T1 sequence (P08709 61-212 limits assumed): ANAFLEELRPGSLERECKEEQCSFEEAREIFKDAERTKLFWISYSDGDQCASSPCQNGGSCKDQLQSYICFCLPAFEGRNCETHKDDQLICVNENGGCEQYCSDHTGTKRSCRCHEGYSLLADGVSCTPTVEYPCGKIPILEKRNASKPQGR
T1 sequence (P08709 213-466 limits assumed): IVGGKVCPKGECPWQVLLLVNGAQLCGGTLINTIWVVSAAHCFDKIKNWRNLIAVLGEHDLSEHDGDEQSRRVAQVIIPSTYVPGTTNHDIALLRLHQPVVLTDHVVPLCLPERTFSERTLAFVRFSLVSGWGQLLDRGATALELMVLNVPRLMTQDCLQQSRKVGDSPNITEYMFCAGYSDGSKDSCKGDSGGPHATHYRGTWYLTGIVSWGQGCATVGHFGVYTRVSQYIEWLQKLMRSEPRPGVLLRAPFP
T1 sequence (P13726 33-295 partner limits assumed): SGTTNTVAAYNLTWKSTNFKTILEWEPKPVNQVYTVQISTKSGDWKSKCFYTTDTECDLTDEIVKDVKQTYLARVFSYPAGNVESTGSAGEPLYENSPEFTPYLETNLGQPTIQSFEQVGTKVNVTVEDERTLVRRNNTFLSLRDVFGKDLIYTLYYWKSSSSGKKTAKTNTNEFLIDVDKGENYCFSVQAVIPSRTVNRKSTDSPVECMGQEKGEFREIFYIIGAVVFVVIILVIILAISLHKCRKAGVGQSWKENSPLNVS
Vitamin K-dependent protein C, sequence (P04070 43-197 limits assumed): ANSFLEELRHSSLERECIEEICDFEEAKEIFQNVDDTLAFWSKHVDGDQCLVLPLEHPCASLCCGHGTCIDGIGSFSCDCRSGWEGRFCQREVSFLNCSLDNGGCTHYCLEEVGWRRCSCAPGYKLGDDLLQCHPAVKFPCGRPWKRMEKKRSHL
Vitamin K-dependent protein C, sequence (P04070 212-461 limits assumed): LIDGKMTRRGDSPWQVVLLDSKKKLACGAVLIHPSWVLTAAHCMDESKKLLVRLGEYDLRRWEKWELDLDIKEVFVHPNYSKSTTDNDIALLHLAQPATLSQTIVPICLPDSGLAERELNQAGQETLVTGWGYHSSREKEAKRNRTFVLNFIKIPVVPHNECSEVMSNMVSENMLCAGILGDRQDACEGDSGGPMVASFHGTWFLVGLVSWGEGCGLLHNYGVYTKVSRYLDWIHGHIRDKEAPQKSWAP
Kallikrein-1, sequence (P06870 whole entry): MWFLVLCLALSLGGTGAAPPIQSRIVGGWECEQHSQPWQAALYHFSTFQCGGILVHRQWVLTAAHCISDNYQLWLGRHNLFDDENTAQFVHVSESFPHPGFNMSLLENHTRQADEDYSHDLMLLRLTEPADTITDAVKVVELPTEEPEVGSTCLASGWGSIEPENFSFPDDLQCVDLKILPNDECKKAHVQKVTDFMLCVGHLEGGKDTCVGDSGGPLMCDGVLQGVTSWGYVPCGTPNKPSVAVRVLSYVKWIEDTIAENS

Consider `COc1ccc2cc1CCC(=O)Nc1ccc(S(=O)(=O)C3CC3)c(c1)CN(C)C(=O)[C@@H]2Nc1ccc2c(N)ncc(F)c2c1`, for which the Ki in data set [1] turned out to be 18 nM. Further, in data set [2], the 2PT turned out to be 11 µM. Besides, the half-life was 16 min in data set [3] and 14 min in [5]. For the same compound, the Papp in data set [4] came to 54 ×10⁻⁶ cm/s; in [6], 35 ×10⁻⁶ cm/s.

In the case of `CN1Cc2cc(ccc2S(=O)(=O)C2CC2)NC(=O)CCc2cc(ccc2OCC(F)F)[C@@H](Nc2ccc3c(N)ncc(F)c3c2)C1=O`, the Ki in data set [1] came to 27 nM; at Kallikrein-1, 140 nM; in data set [7] it was 1200 nM. In addition, the 2PT in data set [2] was 15 µM. Moreover, the figures for the half-life in [3] and in data set [5] were 64 min and 32 min, respectively. Moreover, the Papp in data set [6] worked out at 8.8 ×10⁻⁶ cm/s.

As for `C[C@@H]1CC(=O)Nc2ccc(S(=O)(=O)C3CC3)c(c2)CN(C)C(=O)[C@H](Nc2ccc3c(N)ncc(F)c3c2)c2ccc(OCC(F)F)c1c2`, the Ki in [1] was determined as 0.24 nM; on Kallikrein-1 it was 9.4 nM; in [7] it was 39 nM. The 2PT in data set [2] is 3.5 µM. In addition, the results for the half-life in data set [3] and in data set [5] were 39 min and 31 min, respectively.

For the compound `CN1Cc2cc(ccc2S(=O)(=O)C2CC2)NC(=O)CCc2cccc(c2)[C@@H](Nc2ccc3c(N)nccc3c2)C1=O`, the inhibition constant Ki in data set [8] was under 5 nM; in data set [1], 58 nM.

For `COc1c(F)cc2cc1CCC(=O)Nc1ccc(S(=O)(=O)C3CC3)c(c1)CN(C)C(=O)[C@@H]2Nc1ccc2c(N)ncc(F)c2c1`, in data set [1], the inhibition constant (Ki) turned out to be 410 nM. In addition, the 2PT in data set [2] turned out to be 41 µM. Besides, the half-life in data set [3] turned out to be 8 min; in data set [5], 14 min.

Take `CN1Cc2cc(ccc2S(=O)(=O)C2CC2)NC(=O)CCc2cc(ccc2F)[C@@H](Nc2ccc3c(N)ncc(F)c3c2)C1=O`: the inhibition constant (Ki) in [1] came out at 210 nM. Further, the 2PT in [2] turned out to be 26 µM.

Consider `CN1CCc2cccc(c2)[C@@H](Nc2ccc3c(N)nccc3c2)C(=O)N(C)Cc2cc(ccc2S(=O)(=O)C2CC2)NC1=O`, for which the inhibition constant Ki in [1] was 6.3 nM.

`CN1Cc2cc(ccc2S(=O)(=O)C2CC2)NC(=O)CCc2cc(ccc2OCC2CC2)[C@@H](Nc2ccc3c(N)ncc(F)c3c2)C1=O`: in [1], the Ki was 26 nM. Moreover, the 2PT in data set [2] turned out to be 29 µM. Moreover, the half-life in data set [3] and in data set [5] was 23 min in each case.

Regarding `COc1cc2cc(c1)[C@@H](Nc1ccc3c(N)ncc(F)c3c1)C(=O)N(C)Cc1cc(ccc1S(=O)(=O)C1CC1)NC(=O)CC2`, in data set [1], the Ki came out at 290 nM. Besides, the 2PT in data set [2] turned out to be 14 µM. In addition, the half-life is 46 min in data set [3] and 15 min in [5]. Further, the values for the Papp in data set [4] and in data set [6] were 29 ×10⁻⁶ cm/s and 1.5 ×10⁻⁶ cm/s, respectively.

As to `CN1Cc2cc(ccc2S(=O)(=O)C2CC2)NC(=O)CCc2cc(ccc2C2CC2)[C@@H](Nc2ccc3c(N)ncc(F)c3c2)C1=O`, in [1], the Ki was found to be 77 nM. Further, in data set [2], the 2PT stood at 26 µM. For the same compound, the figures for the half-life in data set [3] and in data set [5] were 5 min and 26 min, respectively.

As to `CN1Cc2cc(ccc2S(=O)(=O)C2CC2)NC(=O)CCc2cccc(c2)[C@@H](Nc2ccc3c(N)ncc(F)c3c2)C1=O`, the inhibition constant (Ki) in data set [1] was determined as 260 nM. For the same compound, the 2PT in data set [2] came out at 10 µM. For the same compound, the half-life in data set [3] worked out at 33 min; in data set [5], 13 min. The same compound yielded a bioavailability in [9] of 3.7%. For the same compound, the figures for the Papp in [4] and in data set [6] were 12 ×10⁻⁶ cm/s and 6.7 ×10⁻⁶ cm/s, respectively.

`CN1Cc2cc(ccc2S(=O)(=O)C2CC2)NC(=O)NCCc2cccc(c2)[C@@H](Nc2ccc3c(N)ncc(F)c3c2)C1=O`: in data set [8], the inhibition constant (Ki) stood at 17 nM.

On to `CN1CCc2cccc(c2)[C@@H](Nc2ccc3c(N)ncc(F)c3c2)C(=O)N(C)Cc2cc(ccc2S(=O)(=O)C2CC2)NC1=O`, for which the values for the Ki in [8] and in data set [1] were 14 nM and 200 nM, respectively. Besides, the half-life in data set [3] was found to be 6 min; in [5] it was 5 min. The F entry in [9] (BLD = below limit of detection) is on record as “Bld”. Moreover, in data set [4], the Papp came to 22 ×10⁻⁶ cm/s.

As to `CN1Cc2cc(ccc2S(=O)(=O)C2CC2)NC(=O)OCc2cccc(c2)[C@@H](Nc2ccc3c(N)nccc3c2)C1=O`, the Ki in data set [8] stood at 260 nM.

Consider `COc1ccc2cc1[C@@H](C)CN(C)C(=O)Nc1ccc(S(=O)(=O)C3CC3)c(c1)CN(C)C(=O)[C@@H]2Nc1ccc2c(N)ncc(F)c2c1`, for which the inhibition constant Ki in data set [8] is under 5 nM; in data set [1], 3.8 nM. The half-life in data set [3] and in [5] was 4 min throughout.

As to `C[C@H]1CC(=O)Nc2ccc(S(=O)(=O)C3CC3)c(c2)CN(C)C(=O)[C@H](Nc2ccc3c(N)ncc(F)c3c2)c2ccc(OCC(F)F)c1c2`, the results for the Ki (in data set [1]; at Kallikrein-1; in [7]) were 67 nM, 23 nM and 5700 nM, respectively. Also, the 2PT in data set [2] amounted to 23 µM. Also, the half-life is 74 min in [3] and 14 min in [5].

`CN1Cc2cc(ccc2S(=O)(=O)C2CC2)NC(=O)N(Cc2ccccc2)CCc2cccc(c2)[C@@H](Nc2ccc3c(N)ncc(F)c3c2)C1=O`: the Ki in [8] was 80 nM.

Consider `CN1Cc2cc(ccc2S(=O)(=O)C2CC2)NC(=O)CCc2cc(ccc2O)[C@@H](Nc2ccc3c(N)ncc(F)c3c2)C1=O`, for which the Ki in [1] amounted to 92 nM. The 2PT in data set [2] was determined as 14 µM.

For the compound `COc1ccc2cc1[C@H](C)CN(C)C(=O)Nc1ccc(S(=O)(=O)C3CC3)c(c1)CN(C)C(=O)C2Nc1ccc2c(N)nccc2c1` (mixture of isomers), in data set [8], the Ki is 47 nM. For the same compound, the half-life in [3] and in [5] was 6 min in each case.

Turning to `CN1Cc2cc(ccc2S(=O)(=O)C2CC2)NC(=O)N(CC2CCC2)CCc2cccc(c2)C(Nc2ccc3c(N)ncc(F)c3c2)C1=O` (racemic), the inhibitory constant (Ki) in data set [8] is 150 nM.

Take `CN1Cc2cc(ccc2S(=O)(=O)C2CC2)NC(=O)N(CC2CC2)CCc2cccc(c2)C(Nc2ccc3c(N)ncc(F)c3c2)C1=O` (racemic): the inhibition constant (Ki) in data set [8] came out at 59 nM. Besides, the half-life turned out to be 12 min in data set [3] and 5 min in [5].
